{
  "source": "ChEMBL document CHEMBL3286371",
  "about": "“wALADin benzimidazoles differentially modulate the function of porphobilinogen synthase orthologs” (J Med Chem, 2014)",
  "key": {"[1]": {"experiment": "Stimulation of Toxoplasma gondii recombinant PBGS using 5-ALA as substrate", "procedure,_shortened": "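T. gondii PBGS, expressed from pET-21b in BL21 E. coli and purified, at 250 nM subunit in 100 mM Tris-HCl pH 8.0 with 1 mM MgCl2, 5 mM DTT and 0.2 mM 5-ALA, 20 min at 36 °C. Porphobilinogen detected with Ehrlich's reagent. Activity normalized to 6.7% DMSO control. EC50 by variable-slope agonist fit.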"}, "[2]": {"biological_target": "T1, Delta-aminolevulinic acid dehydratase (Escherichia coli (strain K12)) (UniProt P0ACB2)", "T1 sequence (whole entry)": "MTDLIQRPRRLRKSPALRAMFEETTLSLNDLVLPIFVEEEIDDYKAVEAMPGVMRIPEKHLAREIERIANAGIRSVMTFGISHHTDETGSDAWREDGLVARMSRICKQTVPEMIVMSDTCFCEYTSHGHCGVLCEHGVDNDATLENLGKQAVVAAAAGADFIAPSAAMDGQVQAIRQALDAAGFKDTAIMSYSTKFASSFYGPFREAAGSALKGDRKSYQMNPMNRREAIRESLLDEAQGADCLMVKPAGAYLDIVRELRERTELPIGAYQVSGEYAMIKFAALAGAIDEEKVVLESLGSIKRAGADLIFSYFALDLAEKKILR", "experiment": "Stimulation of Escherichia coli recombinant PBGS using 5-ALA as substrate relative to control", "procedure,_shortened": "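E. coli PBGS at 200 nM subunit in 100 mM BTP-HCl pH 8.1 with 1 mM MgCl2, 10 μM ZnCl2, 5 mM DTT and 0.2 mM 5-ALA, 10 min at 36 °C. Porphobilinogen detected with Ehrlich's reagent. EC50 by log(agonist) vs response variable-slope fit.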"}, "[3]": {"biological_target": "T1, Delta-aminolevulinic acid dehydratase (Escherichia coli (strain K12))", "experiment": "Stimulation of Escherichia coli recombinant PBGS using 5-ALA as substrate at 10 to 1000 uM at pH 8 in presence of 0.1 to 10000 uM MgCl2"}, "[4]": {"biological_target": "Delta-aminolevulinic acid dehydratase (Pseudomonas aeruginosa (strain ATCC 15692 / PAO1 / 1C / PRS 101 / LMG12228)) (UniProt Q59643)", "sequence (Q59643 whole entry)": "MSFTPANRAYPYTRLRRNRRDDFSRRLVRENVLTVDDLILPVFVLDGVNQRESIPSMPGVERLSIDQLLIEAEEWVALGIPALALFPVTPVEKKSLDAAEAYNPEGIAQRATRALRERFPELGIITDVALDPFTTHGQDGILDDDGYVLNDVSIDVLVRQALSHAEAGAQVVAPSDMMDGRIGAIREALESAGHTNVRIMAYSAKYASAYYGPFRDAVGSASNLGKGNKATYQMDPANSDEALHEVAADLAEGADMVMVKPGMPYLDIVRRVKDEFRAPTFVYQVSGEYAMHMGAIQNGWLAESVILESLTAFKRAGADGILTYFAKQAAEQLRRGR", "experiment": "Binding affinity to Pseudomonas aeruginosa PAO1 recombinant PBGS at 100 to 500 uM by thermal shift assay"}, "[5]": {"biological_target": "T2, Delta-aminolevulinic acid dehydratase (Wolbachia sp. subsp. Brugia malayi (strain TRS)) (UniProt Q5GSR3)", "T2 sequence (whole entry)": "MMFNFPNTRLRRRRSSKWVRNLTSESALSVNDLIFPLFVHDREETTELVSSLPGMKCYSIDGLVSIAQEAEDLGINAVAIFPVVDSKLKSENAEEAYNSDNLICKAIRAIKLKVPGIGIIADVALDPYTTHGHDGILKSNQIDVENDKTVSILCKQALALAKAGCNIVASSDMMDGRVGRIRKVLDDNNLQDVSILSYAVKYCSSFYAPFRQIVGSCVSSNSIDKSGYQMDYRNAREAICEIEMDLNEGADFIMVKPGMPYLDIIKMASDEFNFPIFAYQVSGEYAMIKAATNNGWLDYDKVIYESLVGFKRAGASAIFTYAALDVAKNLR", "settings": "25 to 2500 uM"}, "[6]": {"biological_target": "T3, Delta-aminolevulinic acid dehydratase (Drosophila melanogaster, UniProt Q9VTV9)", "T3 sequence (Q9VTV9 whole entry)": "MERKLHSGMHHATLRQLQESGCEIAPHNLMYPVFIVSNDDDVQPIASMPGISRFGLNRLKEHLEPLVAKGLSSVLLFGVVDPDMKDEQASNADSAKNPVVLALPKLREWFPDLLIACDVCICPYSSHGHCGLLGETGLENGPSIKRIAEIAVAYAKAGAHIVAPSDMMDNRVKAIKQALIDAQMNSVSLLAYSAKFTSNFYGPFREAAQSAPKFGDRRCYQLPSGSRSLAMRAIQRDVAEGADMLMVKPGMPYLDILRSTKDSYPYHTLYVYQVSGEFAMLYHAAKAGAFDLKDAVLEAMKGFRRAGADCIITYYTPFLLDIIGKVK", "experiment": "Inhibition of Drosophila melanogaster recombinant PBGS using 5-ALA as substrate"}, "[7]": {"biological_target": "Delta-aminolevulinic acid dehydratase (Pseudomonas aeruginosa (strain ATCC 15692 / PAO1 / 1C / PRS 101 / LMG12228), UniProt Q59643)", "sequence (Q59643 whole entry)": "as the sequence (Q59643 whole entry) above", "experiment": "Inhibition of Pseudomonas aeruginosa PAO1 recombinant PBGS using 5-ALA as substrate", "procedure,_shortened": "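Turnover kept at or below 30%. Porphobilinogen measured with Ehrlich's reagent. IC50 by variable-slope fit of activity normalized to DMSO control.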"}, "[8]": {"biological_target": "Delta-aminolevulinic acid dehydratase (Pseudomonas aeruginosa (strain ATCC 15692 / PAO1 / 1C / PRS 101 / LMG12228)) (UniProt Q59643)", "experiment": "Inhibition of Pseudomonas aeruginosa PAO1 recombinant PBGS assessed as inhibition of octamer-inducing effect of K+ by nondenaturing PAGE analysis", "procedure,_shortened": "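PaPBGS (3 μg) preincubated 20 min at 37 °C in assay buffer with 1 mM Mg2+, 100 mM K+ and wALADin1, no 5-ALA. Run on 7.5% nondenaturing PAGE at 4 °C for 15–20 h. Coomassie for oligomer state; in-gel activity with 500 μM 5-ALA stained with Ehrlich's reagent.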"}, "[9]": {"biological_target": "Delta-aminolevulinic acid dehydratase (Pseudomonas aeruginosa (strain ATCC 15692 / PAO1 / 1C / PRS 101 / LMG12228)) (UniProt Q59643)", "experiment": "Binding affinity to Pseudomonas aeruginosa PAO1 recombinant PBGS at 100 to 500 uM by thermal shift assay in presence of KCl"}, "[10]": {"biological_target": "Delta-aminolevulinic acid dehydratase (Pseudomonas aeruginosa (strain ATCC 15692 / PAO1 / 1C / PRS 101 / LMG12228)) (UniProt Q59643)", "experiment": "Inhibition of Pseudomonas aeruginosa PAO1 recombinant PBGS using 0.2 mM 5-ALA as substrate at 50 to 200 uM at low pH by buffer scan assay"}, "[11]": {"biological_target": "Delta-aminolevulinic acid dehydratase (Pseudomonas aeruginosa (strain ATCC 15692 / PAO1 / 1C / PRS 101 / LMG12228)) (UniProt Q59643)", "experiment": "Inhibition of Pseudomonas aeruginosa PAO1 recombinant PBGS using 0.2 mM 5-ALA as substrate assessed as reduction in Vmax at 50 to 200 uM at pH 7.5 by Michaelis-Menten plot analysis in presence of MgCl2", "procedure,_shortened": "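PaPBGS under \"standard inhibitory\" conditions (100 mM Tris-HCl pH 7.5, 1 mM MgCl2, no KCl). 5-ALA varied for substrate-response curves at several wALADin1 levels; KM and VMAX derived from the fits. Incubation at 36 °C.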"}, "[12]": {"biological_target": "T2, Delta-aminolevulinic acid dehydratase (Wolbachia sp. subsp. Brugia malayi (strain TRS))", "settings": "25 to 2500 uM", "remark": "listed apart in the source"}, "[13]": {"biological_target": "Delta-aminolevulinic acid dehydratase (Pseudomonas aeruginosa (strain ATCC 15692 / PAO1 / 1C / PRS 101 / LMG12228)) (UniProt Q59643)", "experiment": "Stimulation of Pseudomonas aeruginosa PAO1 recombinant PBGS using 5 mM 5-ALA as substrate assessed as effect on Km at 50 to 200 uM at pH 8 by Michaelis-Menten plot analysis in presence of MgCl2", "procedure,_shortened": "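Mg2+ or substrate response curves recorded with and without wALADin1; VMAX, KM and Mg2+ affinity derived from the fits.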"}, "[14]": {"biological_target": "Delta-aminolevulinic acid dehydratase (Yersinia enterocolitica W22703) (UniProt F4MUJ9)", "sequence (F4MUJ9 as listed by the source)": "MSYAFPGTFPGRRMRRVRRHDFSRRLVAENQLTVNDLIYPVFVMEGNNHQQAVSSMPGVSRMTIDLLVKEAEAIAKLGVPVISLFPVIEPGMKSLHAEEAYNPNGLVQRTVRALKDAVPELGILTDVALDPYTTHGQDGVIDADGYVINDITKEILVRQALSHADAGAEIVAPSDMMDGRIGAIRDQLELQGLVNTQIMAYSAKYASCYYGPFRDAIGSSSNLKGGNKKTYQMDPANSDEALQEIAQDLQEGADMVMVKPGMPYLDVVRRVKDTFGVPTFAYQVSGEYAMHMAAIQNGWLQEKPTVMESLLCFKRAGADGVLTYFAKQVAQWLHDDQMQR", "experiment": "Stimulation of Yersinia enterocolitica recombinant PBGS expressed in Escherichia coli at 125 to 2000 uM by nondenaturing PAGE analysis in presence of Mg2+ and K+", "procedure,_shortened": "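YePBGS (2 μg) preincubated 20 min at 37 °C in BTP pH 8.0 buffer with K+, Mg2+ and wALADin1. Run on 7.5% nondenaturing PAGE; Coomassie stain and in-gel activity (100 mM KCl, 10 mM MgCl2, 500 μM 5-ALA) read with Ehrlich's reagent.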"}},
  "note": "Activity calls are given as the source filed them. No cut-off for these calls is given here.",
  "data": [
    {"smiles": "O=C(O)c1ccc2c(c1)nc(CCNC(=O)c1cccs1)n2Cc1cccc(C(F)(F)F)c1", "values": [
      {"measurement": "EC50", "setting": "[1]", "value": 95, "unit": "µM"},
      {"measurement": "Smax", "setting": "[2]", "value": 120, "unit": "%"},
      {"measurement": "Activity", "setting": "[3]", "value": "Active"},
      {"measurement": "Activity", "setting": "[4]", "value": "Active"},
      {"measurement": "inhibition", "setting": "[5]", "value": "Active"},
      {"measurement": "IC50", "setting": "[6]", "value": 1110, "unit": "µM"},
      {"measurement": "IC50", "setting": "[7]", "value": 79, "unit": "µM"},
      {"measurement": "inhibition", "setting": "[8]", "value": "Dose-dependent effect"},
      {"measurement": "Activity", "setting": "[9]", "value": "Active"},
      {"measurement": "inhibition", "setting": "[10]", "value": "Active"},
      {"measurement": "inhibition", "setting": "[11]", "value": "Active"},
      {"measurement": "inhibition", "setting": "[12]", "value": "inactive"},
      {"measurement": "Activity", "setting": "[13]", "value": "inactive"},
      {"measurement": "Activity", "setting": "[14]", "value": "inactive"}
    ]}
  ]
}
